Experimental findings from ChEMBL document CHEMBL3244400, “Synthesis of 3,4-dihydro-4-oxothieno[2,3-d]pyrimidine-2-carboxylates, a new series of orally active antiallergy agents” (J Med Chem, 1979) are described below.

Molecules are shown by their SMILES.

Format in all cases: functional
For assay [1], the system named is Rattus norvegicus. Description: Inhibition of egg albumin-induced allergic bronchospasm in sensitized, spontaneously breathing and anesthesized Harlan-Wistar rat assessed as inhibition of control allergic hypotension response at 2 mg/kg, iv administered 1 min prior to antigen challenge. A digest of the protocol:
(§1)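 Male Harlan-Wistar rats (225–275 g) were sensitized with EA im (1 mg/rat) plus pertussis vaccine ip. After 13–15 days they were urethane-anesthetized (1.5 g/kg ip). Drug was given intraduodenally in methocel or iv in saline, then EA 2 mg/rat iv. Pulmonary ventilation pressure and mean arterial pressure were recorded. Individual responses were compared with a separate vehicle-control group mean; 4–15 rats/group.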

The subject of assay [2] is Mast cell. Kind of assay: Inhibition of histamine release in Sprague-Dawley rat peritoneal mast cells at 20 uM after 10 mins by fluorimetry relative to control. An outline of the steps: (§2)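 Peritoneal lavage cells from male Sprague–Dawley rats (200–300 g) were sensitized for 2 h at 37 °C in rat anti-EA serum with heparin. Cells were resuspended in buffered HBSS and challenged with EA. Drug was added together with antigen. After 10 min incubation, histamine was measured fluorimetrically. % inhibition was calculated versus release without drug.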

In assay [3] the test system is Rattus norvegicus. Description: Inhibition of egg albumin-induced allergic bronchospasm in sensitized, spontaneously breathing and anesthesized Harlan-Wistar rat assessed as drop in pulmonary arterial blood pressure at 2 mg/kg, iv administered 1 min prior to antigen challenge (reference value: 36.4 +/- 3.5 %). A digest of the protocol:
as §1

The test system of assay [4] is Rattus norvegicus. Description: Antiallergic activity against egg albumin-induced anaphylaxis in iv dosed sensitized rat compound administered 15 mins prior to antigen challenge as single dose by passive cutaneous anaphylaxis test. An outline of the steps:
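Male Sprague–Dawley or Wistar rats (100–150 g) were passively sensitized by two intradermal dilutions of rat anti-egg-albumin serum, which was mainly IgE and raised with EA im (10 mg/kg) plus killed pertussis vaccine iv. After 48 h, drug or vehicle was given. Rats were then challenged iv with EA plus Evans Blue (25 mg/kg each). Spot diameter was read 20–30 min later; ≥5 rats/compound. % inhibition was calculated versus control mean diameter.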

Assay [5] relates to Mast cell. Kind of assay: Inhibition of histamine release in Sprague-Dawley rat peritoneal mast cells at 1.25 uM after 10 mins by fluorimetry relative to control. An outline of the steps:
as §2

Assay [6] relates to Mast cell. Kind of assay: Inhibition of histamine release in Sprague-Dawley rat peritoneal mast cells at 5 uM after 10 mins by fluorimetry relative to control. A digest of the protocol:
as §2

For assay [7], the system named is Rattus norvegicus. Kind of assay: Inhibition of egg albumin-induced allergic bronchospasm in sensitized, spontaneously breathing and anesthesized Harlan-Wistar rat assessed as inhibition of control allergic bronchospasm response at 2 mg/kg, iv administered 1 min prior to antigen challenge. A digest of the protocol: as §1
For assay [8], the system named is Rattus norvegicus. Description: Inhibition of egg albumin-induced allergic bronchospasm in sensitized, spontaneously breathing and anesthesized Harlan-Wistar rat assessed as drop in mean arterial blood pressure at 2 mg/kg, iv administered 1 min prior to antigen challenge (reference value: 49.7+/- 1.9 %). An outline of the steps:
as §1

Assay [9] concerns Rattus norvegicus. Description: Inhibition of egg albumin-induced allergic bronchospasm in sensitized, spontaneously breathing and anesthesized Harlan-Wistar rat assessed as inhibition of control allergic bronchospasm response at 1.56 mg/kg administered intraduodenally 15 min prior to antigen challenge. To be noted: route intraduodenal. An outline of the steps:
as §1

In assay [10] the test system is Rattus norvegicus. Kind of assay: Inhibition of egg albumin-induced allergic bronchospasm in sensitized, spontaneously breathing and anesthesized Harlan-Wistar rat assessed as drop in pulmonary arterial blood pressure at 6.25 mg/kg administered intraduodenally 15 min prior to antigen challenge (reference value: 32.2 +/- 4.7 %). Conditions: route intraduodenal. An outline of the steps: as §1

The subject of assay [11] is Rattus norvegicus. Description: Inhibition of egg albumin-induced allergic bronchospasm in sensitized, spontaneously breathing and anesthesized Harlan-Wistar rat assessed as drop in mean arterial blood pressure at 50 mg/kg administered intraduodenally 15 min prior to antigen challenge (reference value: 46.3 +/- 3.5 %). Conditions: route intraduodenal. A digest of the protocol: as §1

Assay [12] has as its system Rattus norvegicus. Description: Inhibition of egg albumin-induced allergic bronchospasm in sensitized, spontaneously breathing and anesthesized Harlan-Wistar rat assessed as inhibition of control allergic hypotension response at 1.56 mg/kg administered intraduodenally 15 min prior to antigen challenge. To be noted: route intraduodenal. A digest of the protocol:
as §1

For assay [13], the system named is Rattus norvegicus. Kind of assay: Inhibition of egg albumin-induced allergic bronchospasm in sensitized, spontaneously breathing and anesthesized Harlan-Wistar rat assessed as inhibition of control allergic hypotension response compound administered intraduodenally 15 min prior to antigen challenge. To be noted: in the assay text read “bronchospasm response” for “hypotension response”. A digest of the protocol: as §1

The test system of assay [14] is Rattus norvegicus. Description: Inhibition of egg albumin-induced allergic bronchospasm in sensitized, spontaneously breathing and anesthesized Harlan-Wistar rat assessed as inhibition of control allergic hypotension response at 3.125 mg/kg administered intraduodenally 15 min prior to antigen challenge. To be noted: route intraduodenal. An outline of the steps:
as §1

The subject of assay [15] is Rattus norvegicus. Kind of assay: Inhibition of egg albumin-induced allergic bronchospasm in sensitized, spontaneously breathing and anesthesized Harlan-Wistar rat assessed as drop in pulmonary arterial blood pressure at 3.125 mg/kg administered intraduodenally 15 min prior to antigen challenge (reference value: 32.2 +/- 4.7 %). Conditions: route intraduodenal. An outline of the steps: as §1

Assay [16] deals with Rattus norvegicus. Description: Inhibition of egg albumin-induced allergic bronchospasm in sensitized, spontaneously breathing and anesthesized Harlan-Wistar rat assessed as drop in pulmonary arterial blood pressure at 12.5 mg/kg administered intraduodenally 15 min prior to antigen challenge (reference value: 32.2 +/- 4.7 %). To be noted: route intraduodenal. A digest of the protocol:
as §1

The test system of assay [17] is Rattus norvegicus. Kind of assay: Inhibition of egg albumin-induced allergic bronchospasm in sensitized, spontaneously breathing and anesthesized Harlan-Wistar rat assessed as drop in mean arterial blood pressure at 6.25 mg/kg administered intraduodenally 15 min prior to antigen challenge (reference value: 46.3 +/- 3.5 %). To be noted: route intraduodenal. A digest of the protocol: as §1

In assay [18] the test system is Rattus norvegicus. Kind of assay: Inhibition of egg albumin-induced allergic bronchospasm in sensitized, spontaneously breathing and anesthesized Harlan-Wistar rat assessed as drop in mean arterial blood pressure at 1.56 mg/kg administered intraduodenally 15 min prior to antigen challenge (reference value: 46.3 +/- 3.5 %). Conditions: route intraduodenal. A digest of the protocol:
as §1

Assay [19] has as its system Rattus norvegicus. Description: Inhibition of egg albumin-induced allergic bronchospasm in sensitized, spontaneously breathing and anesthesized Harlan-Wistar rat assessed as inhibition of control allergic bronchospasm response at 6.25 mg/kg administered intraduodenally 15 min prior to antigen challenge. To be noted: route intraduodenal. A digest of the protocol:
as §1

Assay [20] deals with Rattus norvegicus. Kind of assay: Inhibition of egg albumin-induced allergic bronchospasm in sensitized, spontaneously breathing and anesthesized Harlan-Wistar rat assessed as inhibition of control allergic bronchospasm response compound administered intraduodenally 15 min prior to antigen challenge. A digest of the protocol:
as §1

In assay [21] the test system is Rattus norvegicus. Description: Inhibition of egg albumin-induced allergic bronchospasm in sensitized, spontaneously breathing and anesthesized Harlan-Wistar rat assessed as inhibition of control allergic hypotension response at 50 mg/kg administered intraduodenally 15 min prior to antigen challenge. Conditions: route intraduodenal. An outline of the steps:
as §1

The test system of assay [22] is Rattus norvegicus. Kind of assay: Inhibition of egg albumin-induced allergic bronchospasm in sensitized, spontaneously breathing and anesthesized Harlan-Wistar rat assessed as inhibition of control allergic bronchospasm response at 50 mg/kg administered intraduodenally 15 min prior to antigen challenge. Conditions: route intraduodenal. A digest of the protocol: as §1

Assay [23] has as its system Rattus norvegicus. Kind of assay: Inhibition of egg albumin-induced allergic bronchospasm in sensitized, spontaneously breathing and anesthesized Harlan-Wistar rat assessed as inhibition of control allergic hypotension response at 12.5 mg/kg administered intraduodenally 15 min prior to antigen challenge. To be noted: route intraduodenal. A digest of the protocol:
as §1

In assay [24] the test system is Rattus norvegicus. Description: Inhibition of egg albumin-induced allergic bronchospasm in sensitized, spontaneously breathing and anesthesized Harlan-Wistar rat assessed as drop in pulmonary arterial blood pressure at 1.56 mg/kg administered intraduodenally 15 min prior to antigen challenge (reference value: 32.2 +/- 4.7 %). To be noted: route intraduodenal. A digest of the protocol: as §1

In assay [25] the test system is Rattus norvegicus. Kind of assay: Inhibition of egg albumin-induced allergic bronchospasm in sensitized, spontaneously breathing and anesthesized Harlan-Wistar rat assessed as drop in mean arterial blood pressure at 12.5 mg/kg administered intraduodenally 15 min prior to antigen challenge (reference value: 46.3 +/- 3.5 %). To be noted: route intraduodenal. A digest of the protocol: as §1

Assay [26] has as its system Rattus norvegicus. Description: Inhibition of egg albumin-induced allergic bronchospasm in sensitized, spontaneously breathing and anesthesized Harlan-Wistar rat assessed as drop in mean arterial blood pressure at 3.125 mg/kg administered intraduodenally 15 min prior to antigen challenge (reference value: 46.3 +/- 3.5 %). To be noted: route intraduodenal. A digest of the protocol:
as §1

Assay [27] concerns Rattus norvegicus. Kind of assay: Inhibition of egg albumin-induced allergic bronchospasm in sensitized, spontaneously breathing and anesthesized Harlan-Wistar rat assessed as inhibition of control allergic bronchospasm response at 12.5 mg/kg administered intraduodenally 15 min prior to antigen challenge. To be noted: route intraduodenal. An outline of the steps: as §1
For assay [28], the system named is Rattus norvegicus. Kind of assay: Inhibition of egg albumin-induced allergic bronchospasm in sensitized, spontaneously breathing and anesthesized Harlan-Wistar rat assessed as inhibition of control allergic hypotension response at 6.25 mg/kg administered intraduodenally 15 min prior to antigen challenge. To be noted: route intraduodenal. An outline of the steps:
as §1

Assay [29] deals with Rattus norvegicus. Description: Inhibition of egg albumin-induced allergic bronchospasm in sensitized, spontaneously breathing and anesthesized Harlan-Wistar rat assessed as inhibition of control allergic bronchospasm response at 3.125 mg/kg administered intraduodenally 15 min prior to antigen challenge. To be noted: route intraduodenal. A digest of the protocol:
as §1

Assay [30] relates to Rattus norvegicus. Description: Inhibition of egg albumin-induced allergic bronchospasm in sensitized, spontaneously breathing and anesthesized Harlan-Wistar rat assessed as drop in pulmonary arterial blood pressure at 50 mg/kg administered intraduodenally 15 min prior to antigen challenge (reference value: 32.2 +/- 4.7 %). To be noted: route intraduodenal. An outline of the steps: as §1

With `O=C([O-])c1cc(=O)c2c(OCC(O)COc3cccc4oc(C(=O)[O-])cc(=O)c34)cccc2o1.[Na+].[Na+]` [CROMOLYN SODIUM], the inhibition in vivo at 2 mg/kg in the assay on Rattus norvegicus [1] was found to be 22.4%; in the assay on Rattus norvegicus [3], 13%; in the assay on Rattus norvegicus [7] it was 63.8%; with Rattus norvegicus [8], 38.8%. In the assay with Mast cell [2], this molecule had an inhibition at 20 µM of 75%. Moreover, in the assay on Rattus norvegicus [4], the ED50 is 0.6 mg/kg. In the assay with Mast cell [5], this molecule yielded an inhibition at 1.25 µM of 20%. For the same molecule, the inhibition at 5 µM with Mast cell [6] turned out to be 50%.

Regarding `CCCCCCc1sc2nc(C(=O)[O-])nc([O-])c2c1C.O.[Na+].[Na+]`, the inhibition in vivo at 1.56 mg/kg is 9.4% in the assay with Rattus norvegicus [9], 0% in the assay on Rattus norvegicus [12], 63.8% with Rattus norvegicus [18] and 42% in the assay on Rattus norvegicus [24]. The inhibition in vivo at 6.25 mg/kg with Rattus norvegicus [10] stood at 28%; in the assay on Rattus norvegicus [17] it was 38.4%; in the assay with Rattus norvegicus [19], 34.2%; in the assay with Rattus norvegicus [28], 28.8%. Further, the inhibition in vivo at 50 mg/kg with Rattus norvegicus [11] is 45%; in the assay with Rattus norvegicus [21], 14%; in the assay on Rattus norvegicus [22] it was 61.2%; with Rattus norvegicus [30], 14%. Further, the inhibition entry with Rattus norvegicus [13] and in the assay with Rattus norvegicus [20] was “Dose-dependent effect” in each case. Moreover, the ED50 in the assay on Rattus norvegicus [13] (intraduodenal) and in the assay on Rattus norvegicus [20] (intraduodenal) was 3.8 mg/kg each time. The inhibition in vivo at 3.125 mg/kg with Rattus norvegicus [14] was 15.4%; with Rattus norvegicus [15], 27.6%; in the assay on Rattus norvegicus [26], 47.6%; in the assay with Rattus norvegicus [29], 28.3%. Further, the inhibition in vivo at 12.5 mg/kg in the assay with Rattus norvegicus [16] came out at 21.6%; in the assay on Rattus norvegicus [23] it was 0%; with Rattus norvegicus [25], 55.2%; in the assay with Rattus norvegicus [27] it was 41%.

A word on the inhibition in vivo: it is the relative decrease from the control value, in per cent. The term inhibition denotes how much of the control response was suppressed. In general, ED50 refers to the dose that gives a 50% effect, or the effect in half of the subjects.
